Tests used:
OCI-AML-3 = experiment: Antiproliferative activity against human OCI-AML3 cells after 72 hrs by Celltiter-Glo assay; format: functional; conditions: OCI-AML-3, 72 h
Summary of the method: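 Cells seeded at 3000/well in 96-well plates, exposed to serially diluted compound for 72 h at 37 °C, 5% CO2. Viability read by CellTiter-Glo luminescence and normalized to DMSO control. GI50 derived from curve fit, mean of three independent measurements. Culture media: DMEM/10% FBS for adherent lines; IMDM for MV4-11 and MEC-1/2; RPMI 1640 for suspension lines and CHL.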

[1] = Half life in Sprague-Dawley rat at 3 mg/kg, iv by LC-MS/MS analysis; format: ADME, organism-based; conditions: in vivo
[2] = target: Mitogen-activated protein kinase kinase kinase 5 (Homo sapiens) (UniProt Q99683); experiment: Binding affinity to wild-type human partial length ASK1 (E648 to S964 residues) expressed in bacterial expression system assessed as remaining unbound target protein level at 1000 nM by Kinomescan method relative to control
Summary of the method: (§1)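 KINOMEscan competition binding profile across a panel of 468 kinases and mutants, with the inhibitor tested at a single concentration of 1 μM. Binding is reported as percent of control, meaning signal relative to a DMSO control.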

[3] = target: Calcium/calmodulin-dependent protein kinase type II subunit alpha (Homo sapiens) (UniProt Q9UQM7); experiment: Binding affinity to wild-type human partial length CAMK2A (M1 to K328 residues) expressed in bacterial expression system assessed as remaining unbound target protein level at 1000 nM by Kinomescan method relative to control
Summary of the method: (§2)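 Profiled in a KINOMEscan binding panel with the inhibitor at a single concentration of 1 μM. Binding to each kinase was read out as percent of control, relative to a DMSO control. Strong binders were defined as those with a percent control value below 1.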

[4] = target: Cyclin-dependent kinase 11A (Homo sapiens) (UniProt Q9UQ88); experiment: Binding affinity to wild-type human partial length CDC2L2 (D391 to K730 residues) expressed in bacterial expression system assessed as remaining unbound target protein level at 1000 nM by Kinomescan method relative to control; summary of the method: as §2
[5] = target: Citron Rho-interacting kinase (Homo sapiens) (UniProt O14578); experiment: Binding affinity to wild-type human partial length CIT (M68 to E432 residues) expressed in bacterial expression system assessed as remaining unbound target protein level at 1000 nM by Kinomescan method relative to control; summary of the method: as §1
[6] = target: G protein-coupled receptor kinase 3 (Homo sapiens) (UniProt P35626); experiment: Binding affinity to wild-type human full length GRK3 (M1 to L688 residues) expressed in mammalian expression system assessed as remaining unbound target protein level at 1000 nM by Kinomescan method relative to control; summary of the method: as §1
G protein-coupled receptor kinase 3 (Homo sapiens), sequence (P35626 whole entry, the tested form may be a part): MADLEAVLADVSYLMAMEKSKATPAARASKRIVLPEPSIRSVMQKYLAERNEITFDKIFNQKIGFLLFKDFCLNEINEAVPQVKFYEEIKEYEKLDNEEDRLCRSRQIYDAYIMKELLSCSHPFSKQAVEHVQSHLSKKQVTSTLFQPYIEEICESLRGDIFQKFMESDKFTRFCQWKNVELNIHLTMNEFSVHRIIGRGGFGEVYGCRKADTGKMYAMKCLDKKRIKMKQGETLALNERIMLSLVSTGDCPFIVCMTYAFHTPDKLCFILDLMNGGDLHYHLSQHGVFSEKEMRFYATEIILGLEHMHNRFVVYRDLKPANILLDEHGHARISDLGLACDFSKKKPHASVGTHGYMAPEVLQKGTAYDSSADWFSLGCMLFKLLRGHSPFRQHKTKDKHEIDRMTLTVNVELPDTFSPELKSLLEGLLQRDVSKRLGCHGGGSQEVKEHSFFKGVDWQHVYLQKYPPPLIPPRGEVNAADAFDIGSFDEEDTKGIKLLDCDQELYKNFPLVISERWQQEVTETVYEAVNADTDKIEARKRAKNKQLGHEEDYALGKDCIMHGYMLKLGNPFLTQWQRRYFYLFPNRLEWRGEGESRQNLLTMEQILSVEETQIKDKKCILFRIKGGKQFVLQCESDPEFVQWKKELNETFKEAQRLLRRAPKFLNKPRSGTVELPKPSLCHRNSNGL

[7] = target: Insulin receptor-related protein (Homo sapiens) (UniProt P14616); experiment: Binding affinity to wild-type human partial length INSRR (R950 to E1278 residues) expressed in bacterial expression system assessed as remaining unbound target protein level at 1000 nM by Kinomescan method relative to control
[8] = tested on: Mast/stem cell growth factor receptor Kit (Homo sapiens), P10721 [V559D]; experiment: Binding affinity to human partial length KIT V559D mutant (Y545 to D952 residues) expressed in bacterial expression system assessed as remaining unbound target protein level at 1000 nM by Kinomescan method relative to control
Mast/stem cell growth factor receptor Kit (Homo sapiens), P10721 [V559D], sequence (P10721 whole entry V559D, the tested form may be a part): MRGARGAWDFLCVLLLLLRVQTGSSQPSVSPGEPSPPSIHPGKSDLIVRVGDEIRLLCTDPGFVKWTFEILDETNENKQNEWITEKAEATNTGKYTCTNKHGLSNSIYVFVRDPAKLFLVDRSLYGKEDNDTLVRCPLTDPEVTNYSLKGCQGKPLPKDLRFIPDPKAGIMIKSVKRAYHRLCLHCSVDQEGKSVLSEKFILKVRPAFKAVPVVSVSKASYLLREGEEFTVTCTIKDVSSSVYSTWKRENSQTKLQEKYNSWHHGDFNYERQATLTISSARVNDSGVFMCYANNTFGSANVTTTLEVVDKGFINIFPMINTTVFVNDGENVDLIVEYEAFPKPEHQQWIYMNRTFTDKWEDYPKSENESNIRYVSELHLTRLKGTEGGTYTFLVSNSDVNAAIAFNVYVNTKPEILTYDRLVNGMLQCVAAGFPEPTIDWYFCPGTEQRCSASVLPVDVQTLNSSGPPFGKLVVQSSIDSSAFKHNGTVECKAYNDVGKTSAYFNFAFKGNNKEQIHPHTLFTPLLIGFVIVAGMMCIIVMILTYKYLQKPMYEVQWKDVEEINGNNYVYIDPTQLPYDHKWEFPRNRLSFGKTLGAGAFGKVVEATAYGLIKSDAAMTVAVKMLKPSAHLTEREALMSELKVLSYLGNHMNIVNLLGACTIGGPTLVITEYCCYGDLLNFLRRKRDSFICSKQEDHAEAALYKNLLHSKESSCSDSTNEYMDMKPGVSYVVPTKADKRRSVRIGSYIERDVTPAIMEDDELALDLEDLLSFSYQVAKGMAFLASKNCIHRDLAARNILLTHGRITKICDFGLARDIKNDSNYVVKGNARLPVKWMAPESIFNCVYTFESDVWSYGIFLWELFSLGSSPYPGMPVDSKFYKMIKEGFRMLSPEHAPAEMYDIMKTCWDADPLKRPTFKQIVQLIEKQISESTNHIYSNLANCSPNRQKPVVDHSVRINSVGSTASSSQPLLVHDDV
Summary of the method: (§3)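 KINOMEscan competition-binding profiling across the panel of 468 kinases and mutants, with inhibitor tested at 1 μM. Binding is expressed as percent of control, with DMSO as the reference control.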

[9] = target: Serine/threonine-protein kinase LATS2 (Homo sapiens) (UniProt Q9NRM7); experiment: Binding affinity to wild-type human partial length LATS2 (Q641 to V1088 residues) expressed in mammalian expression system assessed as remaining unbound target protein level at 1000 nM by Kinomescan method relative to control
Serine/threonine-protein kinase LATS2 (Homo sapiens), sequence (Q9NRM7 whole entry, the tested form may be a part): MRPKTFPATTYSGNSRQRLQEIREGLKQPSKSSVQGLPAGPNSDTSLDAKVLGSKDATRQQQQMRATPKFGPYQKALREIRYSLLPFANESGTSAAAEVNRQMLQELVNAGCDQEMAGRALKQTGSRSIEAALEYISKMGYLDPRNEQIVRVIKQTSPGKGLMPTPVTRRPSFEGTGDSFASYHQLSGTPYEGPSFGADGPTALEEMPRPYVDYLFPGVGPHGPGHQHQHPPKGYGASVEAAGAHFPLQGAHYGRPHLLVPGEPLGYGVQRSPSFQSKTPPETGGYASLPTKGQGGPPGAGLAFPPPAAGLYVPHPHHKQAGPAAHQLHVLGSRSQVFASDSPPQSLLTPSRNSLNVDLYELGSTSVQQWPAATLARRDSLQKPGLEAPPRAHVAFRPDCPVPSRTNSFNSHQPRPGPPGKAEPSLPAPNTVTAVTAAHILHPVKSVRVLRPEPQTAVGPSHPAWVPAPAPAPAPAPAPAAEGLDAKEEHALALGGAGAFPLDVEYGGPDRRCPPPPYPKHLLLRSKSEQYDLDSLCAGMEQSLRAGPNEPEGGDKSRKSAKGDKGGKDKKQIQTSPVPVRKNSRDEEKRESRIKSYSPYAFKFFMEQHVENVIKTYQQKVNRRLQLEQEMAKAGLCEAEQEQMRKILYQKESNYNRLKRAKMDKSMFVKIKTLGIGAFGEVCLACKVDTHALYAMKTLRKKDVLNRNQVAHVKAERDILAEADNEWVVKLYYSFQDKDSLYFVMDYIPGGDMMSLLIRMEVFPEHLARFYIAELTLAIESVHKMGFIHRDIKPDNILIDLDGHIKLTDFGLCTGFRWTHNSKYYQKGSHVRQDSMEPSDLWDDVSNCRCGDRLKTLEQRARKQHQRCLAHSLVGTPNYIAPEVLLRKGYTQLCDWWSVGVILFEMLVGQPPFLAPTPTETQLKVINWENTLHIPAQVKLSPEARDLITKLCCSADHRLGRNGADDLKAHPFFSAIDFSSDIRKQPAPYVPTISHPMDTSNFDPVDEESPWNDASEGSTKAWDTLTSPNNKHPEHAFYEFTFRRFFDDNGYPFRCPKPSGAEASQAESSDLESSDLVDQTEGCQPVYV

[10] = target: Serine/threonine-protein kinase STK11 (Homo sapiens) (UniProt Q15831); experiment: Binding affinity to wild-type human full length LKB1 (M1 to Q433 residues) expressed in bacterial expression system assessed as remaining unbound target protein level at 1000 nM by Kinomescan method relative to control
Serine/threonine-protein kinase STK11 (Homo sapiens), sequence (Q15831 whole entry, the tested form may be a part): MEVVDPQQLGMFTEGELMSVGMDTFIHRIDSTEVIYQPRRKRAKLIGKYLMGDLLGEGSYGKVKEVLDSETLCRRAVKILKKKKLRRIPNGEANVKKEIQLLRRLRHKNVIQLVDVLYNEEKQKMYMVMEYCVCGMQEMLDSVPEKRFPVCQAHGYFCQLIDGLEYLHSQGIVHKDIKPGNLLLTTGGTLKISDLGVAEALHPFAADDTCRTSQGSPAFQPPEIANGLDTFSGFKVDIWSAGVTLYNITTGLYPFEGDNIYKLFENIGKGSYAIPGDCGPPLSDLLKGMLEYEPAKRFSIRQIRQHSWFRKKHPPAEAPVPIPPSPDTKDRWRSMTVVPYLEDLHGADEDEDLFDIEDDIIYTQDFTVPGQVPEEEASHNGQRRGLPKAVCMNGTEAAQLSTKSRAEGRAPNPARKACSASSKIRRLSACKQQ
Summary of the method: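 Single-point competition binding screen across a panel of 468 kinases and mutants, with the inhibitor at 1 μM. Binding is read out as percent of a DMSO control, and targets below 1 percent control were classed as strong binders.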

[11] = target: Leukocyte tyrosine kinase receptor (Homo sapiens) (UniProt P29376); experiment: Binding affinity to wild-type human partial length LTK (P422 to S744 residues) expressed in bacterial expression system assessed as remaining unbound target protein level at 1000 nM by Kinomescan method relative to control
Summary of the method: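 KINOMEscan binding panel of 468 kinases/mutants. Inhibitor was tested at a single concentration of 1 μM. Binding is reported as percent of control, defined relative to a DMSO control.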

[12] = target: Mitogen-activated protein kinase kinase kinase 1 (Homo sapiens) (UniProt Q13233); experiment: Binding affinity to wild-type human partial length MAP3K1 (L1202 to W1512 residues) expressed in mammalian expression system assessed as remaining unbound target protein level at 1000 nM by Kinomescan method relative to control
[13] = target: Serine/threonine-protein kinase 24 (Homo sapiens) (UniProt Q9Y6E0); experiment: Binding affinity to wild-type human partial length MST3 (A30 to S311 residues) expressed in bacterial expression system assessed as remaining unbound target protein level at 1000 nM by Kinomescan method relative to control
Serine/threonine-protein kinase 24 (Homo sapiens), sequence (Q9Y6E0 whole entry, looked up, the tested form may be a part, canonical isoform): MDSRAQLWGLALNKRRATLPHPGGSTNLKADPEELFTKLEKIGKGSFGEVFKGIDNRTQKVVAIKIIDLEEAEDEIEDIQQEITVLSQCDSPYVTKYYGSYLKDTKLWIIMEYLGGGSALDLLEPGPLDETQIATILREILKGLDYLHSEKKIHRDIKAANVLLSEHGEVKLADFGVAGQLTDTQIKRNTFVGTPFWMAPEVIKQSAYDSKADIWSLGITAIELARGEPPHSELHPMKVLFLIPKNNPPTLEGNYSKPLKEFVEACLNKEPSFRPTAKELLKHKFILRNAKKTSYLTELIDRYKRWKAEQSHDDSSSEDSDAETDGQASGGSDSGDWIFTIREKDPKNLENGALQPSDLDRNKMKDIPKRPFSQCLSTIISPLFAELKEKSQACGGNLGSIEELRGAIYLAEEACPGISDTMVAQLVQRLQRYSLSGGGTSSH

[14] = tested on: Phosphatidylinositol 4,5-bisphosphate 3-kinase catalytic subunit alpha isoform (Homo sapiens), P42336 [E545K]; experiment: Binding affinity to human partial length PIK3CA E545K mutant (R108 to N1068 residues) expressed in mammalian expression system assessed as remaining unbound target protein level at 1000 nM by Kinomescan method relative to control; summary of the method: as §3
[15] = target: Serine/threonine-protein kinase PRP4 homolog (Homo sapiens) (UniProt Q13523); experiment: Binding affinity to wild-type human partial length PRP4 (D657 to I1007 residues) expressed in bacterial expression system assessed as remaining unbound target protein level at 1000 nM by Kinomescan method relative to control
Serine/threonine-protein kinase PRP4 homolog (Homo sapiens), sequence (Q13523 whole entry, the tested form may be a part): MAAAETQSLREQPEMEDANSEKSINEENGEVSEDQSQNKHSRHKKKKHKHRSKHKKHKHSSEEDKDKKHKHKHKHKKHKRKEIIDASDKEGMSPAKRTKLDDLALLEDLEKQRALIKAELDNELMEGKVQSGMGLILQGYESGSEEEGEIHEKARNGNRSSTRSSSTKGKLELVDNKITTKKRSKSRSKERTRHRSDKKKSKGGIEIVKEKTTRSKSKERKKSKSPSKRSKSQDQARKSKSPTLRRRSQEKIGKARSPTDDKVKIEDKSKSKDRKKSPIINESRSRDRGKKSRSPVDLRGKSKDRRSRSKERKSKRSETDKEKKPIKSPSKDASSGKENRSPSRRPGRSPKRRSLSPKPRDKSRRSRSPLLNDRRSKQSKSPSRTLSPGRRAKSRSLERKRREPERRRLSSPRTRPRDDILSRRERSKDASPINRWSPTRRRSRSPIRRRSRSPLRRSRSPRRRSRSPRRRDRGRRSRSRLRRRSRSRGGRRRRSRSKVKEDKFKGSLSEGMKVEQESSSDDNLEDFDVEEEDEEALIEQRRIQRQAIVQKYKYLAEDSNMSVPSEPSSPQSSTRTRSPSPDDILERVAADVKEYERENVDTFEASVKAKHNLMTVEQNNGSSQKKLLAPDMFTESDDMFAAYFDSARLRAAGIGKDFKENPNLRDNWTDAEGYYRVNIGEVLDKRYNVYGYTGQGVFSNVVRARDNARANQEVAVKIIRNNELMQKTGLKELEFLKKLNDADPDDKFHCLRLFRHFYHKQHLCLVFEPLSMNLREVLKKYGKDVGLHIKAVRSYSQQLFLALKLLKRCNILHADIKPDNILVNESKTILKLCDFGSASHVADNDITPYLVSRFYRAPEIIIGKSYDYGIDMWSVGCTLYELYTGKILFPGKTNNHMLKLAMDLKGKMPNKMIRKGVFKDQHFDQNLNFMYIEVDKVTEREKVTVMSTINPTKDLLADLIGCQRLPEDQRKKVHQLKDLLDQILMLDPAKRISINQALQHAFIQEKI

[16] = target: Transient receptor potential cation channel subfamily M member 6 (Homo sapiens) (UniProt Q9BX84); experiment: Binding affinity to wild-type human partial length TRPM6 (Q1723 to I1998 residues) expressed in mammalian expression system assessed as remaining unbound target protein level at 1000 nM by Kinomescan method relative to control
[17] = target: Serine/threonine-protein kinase 25 (Homo sapiens) (UniProt O00506); experiment: Binding affinity to wild-type human partial length YSK1 (V14 to H295 residues) expressed in bacterial expression system assessed as remaining unbound target protein level at 1000 nM by Kinomescan method relative to control
Serine/threonine-protein kinase 25 (Homo sapiens), sequence (O00506 whole entry, looked up, the tested form may be a part): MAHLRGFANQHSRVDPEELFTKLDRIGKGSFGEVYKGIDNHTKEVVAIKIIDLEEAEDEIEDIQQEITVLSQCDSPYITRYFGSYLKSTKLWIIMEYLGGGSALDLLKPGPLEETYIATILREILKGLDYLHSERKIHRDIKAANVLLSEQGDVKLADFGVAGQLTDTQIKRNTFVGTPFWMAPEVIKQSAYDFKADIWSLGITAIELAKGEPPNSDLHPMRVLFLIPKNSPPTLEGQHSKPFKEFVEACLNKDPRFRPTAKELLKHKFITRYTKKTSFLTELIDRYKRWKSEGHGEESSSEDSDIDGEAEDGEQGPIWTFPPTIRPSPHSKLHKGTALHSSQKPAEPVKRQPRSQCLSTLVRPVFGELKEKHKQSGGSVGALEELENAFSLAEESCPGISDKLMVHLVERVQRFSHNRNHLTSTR

Homo sapiens = species: Homo sapiens; experiment: Selectivity ratio of IC50 for recombinant full length His-tagged human CDK1/CyclinB to IC50 for recombinant full length His-tagged human CDK9/CyclinT1

## COCCN[C@H]1CC[C@H](Nc2cc(-c3csc(NCC4(C#N)CCOCC4)n3)c(Cl)cn2)CC1
OCI-AML-3
  GI50: 6.6 nM
[1]
  half-life: 6.8 h
[2]
  Activity: 77%
[3]
  Activity: 100%
[4]
  Activity: 90%
[5]
  Activity: 23%
[6]
  Activity: 42%
[7]
  Activity: 92%
[8]
  Activity: 100%
[9]
  Activity: 84%
[10]
  Activity: 100%
[11]
  Activity: 95%
[12]
  Activity: 100%
[13]
  Activity: 90%
[14]
  Activity: 100%
[15]
  Activity: 100%
[16]
  Activity: 89%
[17]
  Activity: 92%
Homo sapiens
  Ratio IC50: > 1000
